ChEMBL document CHEMBL1147636, “Fluorescence-labeled sphingosines as substrates of sphingosine kinases 1 and 2” (Bioorg Med Chem Lett, 2004)

Legend:
[1] = biological target: Sphingosine kinase 1 (Homo sapiens) (UniProt Q9NYA1); test: Rate of phosphorylation of labeled sphingosine derivative by human SPHK-1 expressed in HEK293 cells relative to rate of D-sphingosine; type: functional, cell-based
In short: (§1)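 Enzyme source was the cytoplasmic fraction of HEK-293 cells overexpressing human SPHK-1 or -2. Incubation was at 30 °C for time points up to 2 h. Lipids were extracted, separated by TLC and quantified by phosphorimaging, and rates were expressed relative to sphingosine.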

[2] = biological target: T1, Sphingosine kinase 2 (Homo sapiens) (UniProt Q9NRA0); test: Rate of phosphorylation of labeled sphingosine derivative by human SPHK-2 expressed in HEK293 cells relative to rate of D-sphingosine; type: functional, cell-based; in short: as §1
T1 sequence (whole entry): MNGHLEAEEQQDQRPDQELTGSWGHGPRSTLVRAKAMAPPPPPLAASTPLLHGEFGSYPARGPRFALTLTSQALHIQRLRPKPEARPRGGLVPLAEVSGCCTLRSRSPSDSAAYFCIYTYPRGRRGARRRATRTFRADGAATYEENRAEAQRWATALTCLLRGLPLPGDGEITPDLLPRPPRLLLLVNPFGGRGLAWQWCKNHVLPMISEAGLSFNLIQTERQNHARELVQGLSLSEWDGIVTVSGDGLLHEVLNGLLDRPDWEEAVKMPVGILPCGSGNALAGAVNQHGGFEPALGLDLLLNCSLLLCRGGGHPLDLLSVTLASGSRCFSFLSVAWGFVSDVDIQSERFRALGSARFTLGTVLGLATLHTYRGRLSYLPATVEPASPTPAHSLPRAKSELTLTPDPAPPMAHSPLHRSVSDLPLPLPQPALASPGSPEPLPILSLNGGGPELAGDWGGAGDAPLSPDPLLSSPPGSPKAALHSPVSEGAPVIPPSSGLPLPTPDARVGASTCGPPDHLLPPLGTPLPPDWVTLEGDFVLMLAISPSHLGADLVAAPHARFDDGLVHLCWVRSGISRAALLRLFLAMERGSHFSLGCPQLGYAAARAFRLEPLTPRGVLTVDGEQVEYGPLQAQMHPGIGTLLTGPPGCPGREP

Sphingosine kinase 1 (Homo sapiens), sequence (Q9NYA1 whole entry): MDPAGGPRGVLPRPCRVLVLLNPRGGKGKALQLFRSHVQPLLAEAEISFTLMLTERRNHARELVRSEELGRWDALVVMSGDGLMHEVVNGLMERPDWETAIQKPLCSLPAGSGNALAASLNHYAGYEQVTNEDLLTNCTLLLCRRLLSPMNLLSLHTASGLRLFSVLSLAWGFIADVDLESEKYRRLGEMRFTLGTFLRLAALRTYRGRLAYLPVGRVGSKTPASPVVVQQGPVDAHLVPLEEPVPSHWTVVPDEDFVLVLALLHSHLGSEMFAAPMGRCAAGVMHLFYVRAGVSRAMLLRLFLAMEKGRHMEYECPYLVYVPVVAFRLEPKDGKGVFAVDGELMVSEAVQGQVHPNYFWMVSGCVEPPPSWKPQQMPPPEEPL

SMILES | Rate [1] | Rate [2]
N[C@@H](CO)[C@H](O)/C=C/CCCOC(=O)CCCc1ccc2ccc3cccc4ccc1c2c34 | 0.048 | 0.14
CN(C)c1ccc(S(=O)(=O)NCCCCCCCCCC/C=C/C(O)C(N)CO)c2ccccc12 (single isomer, unassigned) | 0.063 | 0.026
NC(CO)[C@H](O)/C=C/CCCCCCCCCCNc1ccc([N+](=O)[O-])c2nonc12 (single isomer, unassigned) | 0.5 | 0.48
N[C@@H](CO)[C@H](O)/C=C/CCCOC(=O)CCCCCc1ccc2ccc3cccc4ccc1c2c34 | 0.078 | 0.83

Next, values leading:

Rate [1] | Rate [2] | SMILES
0.051 | 0.83 | NC(CO)[C@H](O)/C=C/CCCCCCCCCCNS(=O)(=O)c1ccc2ccc3cccc4ccc1c2c34 (some centres undefined)
0.83 | 1.25 | N[C@@H](CO)[C@H](O)/C=C/CCCCCCCCCCOC(=O)c1ccc2ccc3cccc4ccc1c2c34
0.024 | 0.065 | N[C@@H](CO)[C@H](O)/C=C/CCCOC(=O)CCCCCCCCCc1ccc2ccc3cccc4ccc1c2c34
